ChEMBL document CHEMBL4219167, “Disulfiram-based disulfides as narrow-spectrum antibacterial agents” (Bioorg Med Chem Lett, 2018)
Converted amounts (≈) assume the structure as drawn.

What was measured:
[1] = test system: Staphylococcus aureus; test: Antibacterial activity against methicillin-resistant Staphylococcus aureus COL after 20 hrs by broth microdilution assay; format: functional
[2] = test system: Staphylococcus aureus; test: Antibacterial activity against vancomycin-intermediate resistant Staphylococcus aureus AR-217 after 20 hrs by broth microdilution assay; format: functional; conditions: AR-217, 20 h
[3] = test system: Staphylococcus aureus; test: Antibacterial activity against vancomycin-resistant Staphylococcus aureus HIP14300 after 20 hrs by broth microdilution assay; format: functional; conditions: HIP14300, 20 h
[4] = test system: Staphylococcus epidermidis; test: Antibacterial activity against vancomycin-intermediate resistant Staphylococcus epidermidis NRS6 after 20 hrs by broth microdilution assay; format: functional; conditions: NRS6, 20 h
[5] = test system: Streptococcus pyogenes; test: Antibacterial activity against Streptococcus pyogenes H293 after 20 hrs by broth microdilution assay; format: functional; conditions: H293, 20 h
[6] = test system: Streptococcus agalactiae; test: Antibacterial activity against Streptococcus agalactiae SGBS005 after 20 hrs by broth microdilution assay; format: functional; conditions: SGBS005, 20 h
[7] = test system: Streptococcus pneumoniae; test: Antibacterial activity against Streptococcus pneumoniae TCH8431 after 20 hrs by broth microdilution assay; format: functional; conditions: TCH8431, 20 h
[8] = test system: Enterococcus faecium; test: Antibacterial activity against vancomycin-resistant Enterococcus faecium ATCC 700221 after 20 hrs by broth microdilution assay; format: functional; conditions: ATCC 700221, 20 h
Method in brief: (§1)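 Brain heart infusion broth at 37°C; E. faecium under 5% CO2. Cells at 0.5 McFarland are diluted 1:100 and exposed to serial dilutions (DMSO stocks 1 mM or 1 mg/mL; controls in water).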

[9] = test system: Bacillus anthracis; test: Antibacterial activity against Bacillus anthracis Ames 35 after 20 hrs by broth microdilution assay; format: functional; conditions: Ames 35, 20 h
[10] = test system: Bacillus anthracis; test: Antibacterial activity against Bacillus anthracis Sterne 34F2 after 20 hrs by broth microdilution assay; format: functional; conditions: Sterne 34F2, 20 h
[11] = test system: Bacillus anthracis; test: Antibacterial activity against Bacillus anthracis UM23-1 after 20 hrs by broth microdilution assay; format: functional; conditions: UM23-1, 20 h
[12] = test system: Bacillus anthracis; test: Antibacterial activity against Bacillus anthracis Weybridge after 20 hrs by broth microdilution assay; format: functional
[13] = test system: Francisella tularensis; test: Antibacterial activity against Francisella tularensis Utah 112 after 20 hrs by broth microdilution assay; format: functional; conditions: Utah 112, 20 h
[14] = test system: Yersinia pestis; test: Antibacterial activity against Yersinia pestis Kim D2 after 20 hrs by broth microdilution assay; format: functional; conditions: Kim D2, 20 h
[15] = test system: Yersinia pestis; test: Antibacterial activity against Yersinia pestis Kuma D7 after 20 hrs by broth microdilution assay; format: functional; conditions: Kuma D7, 20 h
[16] = test system: Bacillus cereus; test: Antibacterial activity against Bacillus cereus Gibson 971 after 20 hrs by broth microdilution assay; format: functional; conditions: Gibson 971, 20 h
[17] = test system: Corynebacterium striatum; test: Antibacterial activity against Corynebacterium striatum FS-1 after 20 hrs by broth microdilution assay; format: functional; conditions: FS-1, 20 h
[18] = test system: Listeria monocytogenes; test: Antibacterial activity against Listeria monocytogenes Gibson after 20 hrs by broth microdilution assay; format: functional; method in brief: as §1
[19] = test system: Micrococcus luteus; test: Antibacterial activity against Micrococcus luteus SK58 after 20 hrs by broth microdilution assay; format: functional; conditions: SK58, 20 h
[20] = test system: Rhodococcus erythropolis; test: Antibacterial activity against Rhodococcus erythropolis SK121 after 20 hrs by broth microdilution assay; format: functional; conditions: SK121, 20 h
Method in brief: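 R. erythropolis grown in brain heart infusion broth at 30°C. A 0.5 McFarland suspension diluted 1:100 is treated with serial dilutions from 1 mM or 1 mg/mL DMSO stocks; control antibiotics are in water.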

[21] = test system: Acinetobacter baumannii; test: Antibacterial activity against Acinetobacter baumannii AB5075 after 20 hrs by broth microdilution assay; format: functional; conditions: AB5075, 20 h
[22] = test system: Brucella neotomae; test: Antibacterial activity against Brucella neotomae 5K33 after 20 hrs by broth microdilution assay; format: functional; conditions: 5K33, 20 h
[23] = test system: Burkholderia multivorans; test: Antibacterial activity against Burkholderia multivorans CF2 after 20 hrs by broth microdilution assay; format: functional; conditions: CF2, 20 h
Method in brief: (§2)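 Medium is tryptic soy broth, 37°C. Overnight culture is adjusted to 0.5 McFarland, diluted 1:100 and exposed to serial dilutions (test agents from 1 mM or 1 mg/mL DMSO stocks; control antibiotics in water). Incubation lasts 20 h. MIC is the lowest concentration with no visible growth.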

[24] = test system: Burkholderia cepacia; test: Antibacterial activity against Burkholderia cepacia UCB 717 after 20 hrs by broth microdilution assay; format: functional; conditions: UCB 717, 20 h; method in brief: as §2
[25] = test system: Citrobacter freundii; test: Antibacterial activity against Citrobacter freundii 4_7_47CFAA after 20 hrs by broth microdilution assay; format: functional
Method in brief: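 Brucella broth, 37°C, 5% CO2. Inoculum is 0.5 McFarland diluted 1:100, with serial drug dilutions from DMSO stocks (1 mM or 1 mg/mL) and control antibiotics in water.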

[26] = test system: Escherichia coli; test: Antibacterial activity against Escherichia coli DC10B after 20 hrs by broth microdilution assay; format: functional; method in brief: as §2
[27] = test system: Klebsiella pneumoniae; test: Antibacterial activity against Klebsiella pneumoniae 700603 after 20 hrs by broth microdilution assay; format: functional; conditions: Klebsiella pneumoniae, 700603, 20 h; method in brief: as §2
[28] = test system: Proteus mirabilis; test: Antibacterial activity against Proteus mirabilis HM-752 after 20 hrs by broth microdilution assay; format: functional; conditions: HM-752, 20 h; method in brief: as §2
[29] = test system: Pseudomonas aeruginosa; test: Antibacterial activity against Pseudomonas aeruginosa ATCC 15442 after 20 hrs by broth microdilution assay; format: functional; conditions: ATCC 15442, 20 h; method in brief: as §2
[30] = test system: Salmonella typhi; test: Antibacterial activity against Salmonella typhi Ty2 after 20 hrs by Todd Hewitt broth broth microdilution method; format: functional, Salmonella enterica subsp. enterica serovar Typhi str. Ty2; conditions: Salmonella enterica
[31] = test system: Yersinia enterocolitica; test: Antibacterial activity against Yersinia enterocolitica WA-314 after 20 hrs by broth microdilution assay; format: functional; conditions: WA-314, 20 h
Method in brief: (§3)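 Yersinia cultured in tryptic soy broth at 28°C. A 0.5 McFarland suspension diluted 1:100 receives serial dilutions of agents from 1 mM or 1 mg/mL DMSO stocks; control antibiotics are in water.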

[32] = test system: Shigella dysenteriae; test: Antibacterial activity against Shigella dysenteriae Newcastle 1934 after 20 hrs by broth microdilution assay; format: functional; conditions: Newcastle 1934, 20 h; method in brief: as §2
[33] = test system: Vibrio cholerae; test: Antibacterial activity against Vibrio cholerae TS D4 after 20 hrs by Todd Hewitt broth broth microdilution method; format: functional; conditions: TS D4, 20 h
[34] = test system: Yersinia pseudotuberculosis; test: Antibacterial activity against Yersinia pseudotuberculosis P61 after 20 hrs by broth microdilution assay; format: functional; conditions: P61, 20 h; method in brief: as §3
[35] = test system: HepG2; test: Cytotoxicity against human HepG2 cells assessed as reduction in cell viability after 72 hrs by MTT assay; format: cell-based; conditions: HepG2, 72 h

Row | Compound | MIC [1] | MIC [2] | MIC [3] | MIC [4] | MIC [5] | MIC [6] | MIC [7] | MIC [8] | MIC [9] | MIC [10] | MIC [11] | MIC [12] | MIC [13] | MIC [14] | MIC [15] | MIC [16] | MIC [17] | MIC [18] | MIC [19] | MIC [20] | other results
1 | CCCCCCCSSC(=S)N(CC)CC | 4 µM (≈ 1.12 µg/mL) | 2 µM (≈ 0.559 µg/mL) | 4 µM (≈ 1.12 µg/mL) | 4 µM (≈ 1.12 µg/mL) | 16 µM (≈ 4.47 µg/mL) | > 32 µM | 32 µM (≈ 8.95 µg/mL) | 8 µM (≈ 2.24 µg/mL) | 4 µM (≈ 1.12 µg/mL) | 2 µM (≈ 0.559 µg/mL) | 1 µM (≈ 0.28 µg/mL) | 2 µM (≈ 0.559 µg/mL) | 16 µM (≈ 4.47 µg/mL) | 32 µM (≈ 8.95 µg/mL) | 32 µM (≈ 8.95 µg/mL) | 1 µM (≈ 0.28 µg/mL) | 16 µM (≈ 4.47 µg/mL) | 4 µM (≈ 1.12 µg/mL) | 16 µM (≈ 4.47 µg/mL) | 16 µM (≈ 4.47 µg/mL) | MIC [21]: > 32 µM; MIC [22]: > 32 µM; MIC [23]: > 32 µM; MIC [24]: > 32 µM; MIC [25]: > 32 µM; MIC [26]: > 32 µM; MIC [27]: > 32 µM; MIC [28]: > 32 µM; MIC [29]: > 32 µM; MIC [30]: > 32 µM; MIC [31]: > 32 µM; MIC [32]: > 32 µM; MIC [33]: > 32 µM; MIC [34]: > 32 µM
2 | CCN(CC)C(=S)SSCc1ccccc1 | 8 µM (≈ 2.17 µg/mL) | 2 µM (≈ 0.543 µg/mL) | 8 µM (≈ 2.17 µg/mL) | 8 µM (≈ 2.17 µg/mL) | > 32 µM | > 32 µM | > 32 µM | 32 µM (≈ 8.69 µg/mL) | 4 µM (≈ 1.09 µg/mL) | 4 µM (≈ 1.09 µg/mL) | 2 µM (≈ 0.543 µg/mL) | 4 µM (≈ 1.09 µg/mL) | 32 µM (≈ 8.69 µg/mL) | 16 µM (≈ 4.34 µg/mL) | 32 µM (≈ 8.69 µg/mL) | 2 µM (≈ 0.543 µg/mL) | 32 µM (≈ 8.69 µg/mL) | 8 µM (≈ 2.17 µg/mL) | 16 µM (≈ 4.34 µg/mL) | 16 µM (≈ 4.34 µg/mL) | MIC [21]: > 32 µM; MIC [22]: 32 µM (≈ 8.69 µg/mL); MIC [23]: 32 µM (≈ 8.69 µg/mL); MIC [24]: > 32 µM; MIC [25]: > 32 µM; MIC [26]: > 32 µM; MIC [27]: > 32 µM; MIC [28]: > 32 µM; MIC [29]: > 32 µM; MIC [30]: > 32 µM; MIC [31]: > 32 µM; MIC [32]: > 32 µM; MIC [33]: > 32 µM; MIC [34]: > 32 µM
3 | CCCSSC(=S)N(CC)CC | 16 µM (≈ 3.57 µg/mL) | 8 µM (≈ 1.79 µg/mL) | 16 µM (≈ 3.57 µg/mL) | 32 µM (≈ 7.15 µg/mL) | 32 µM (≈ 7.15 µg/mL) | > 32 µM | > 32 µM | > 32 µM | 4 µM (≈ 0.894 µg/mL) | 4 µM (≈ 0.894 µg/mL) | 4 µM (≈ 0.894 µg/mL) | 4 µM (≈ 0.894 µg/mL) | 32 µM (≈ 7.15 µg/mL) | 16 µM (≈ 3.57 µg/mL) | 32 µM (≈ 7.15 µg/mL) | 1 µM (≈ 0.223 µg/mL) | > 32 µM | 16 µM (≈ 3.57 µg/mL) | 16 µM (≈ 3.57 µg/mL) | 16 µM (≈ 3.57 µg/mL) | MIC [21]: > 32 µM; MIC [22]: > 32 µM; MIC [23]: 32 µM (≈ 7.15 µg/mL); MIC [24]: > 32 µM; MIC [25]: > 32 µM; MIC [26]: > 32 µM; MIC [27]: > 32 µM; MIC [28]: > 32 µM; MIC [29]: > 32 µM; MIC [30]: > 32 µM; MIC [31]: > 32 µM; MIC [32]: > 32 µM; MIC [33]: 32 µM (≈ 7.15 µg/mL); MIC [34]: > 32 µM; IC50 [35]: 51 µM
